{"source": "paper PMC2745912", "about": "(The Journal of neuroscience : the official journal of the …, 2009)", "key": {"ABCG2 expression in HBEC": {"tested_on": "ABCG2 expression in HBEC", "assay": "ABCG2 expression in human brain endothelial cells", "type": "cell-based", "settings": "50 units of either cytokine; data not shown"}, "Abcg2 [1]": {"biological_target": "T1, Abcg2 (Mus musculus, UniProt Q7TMS5)", "T1 sequence (Q7TMS5 1-657)": "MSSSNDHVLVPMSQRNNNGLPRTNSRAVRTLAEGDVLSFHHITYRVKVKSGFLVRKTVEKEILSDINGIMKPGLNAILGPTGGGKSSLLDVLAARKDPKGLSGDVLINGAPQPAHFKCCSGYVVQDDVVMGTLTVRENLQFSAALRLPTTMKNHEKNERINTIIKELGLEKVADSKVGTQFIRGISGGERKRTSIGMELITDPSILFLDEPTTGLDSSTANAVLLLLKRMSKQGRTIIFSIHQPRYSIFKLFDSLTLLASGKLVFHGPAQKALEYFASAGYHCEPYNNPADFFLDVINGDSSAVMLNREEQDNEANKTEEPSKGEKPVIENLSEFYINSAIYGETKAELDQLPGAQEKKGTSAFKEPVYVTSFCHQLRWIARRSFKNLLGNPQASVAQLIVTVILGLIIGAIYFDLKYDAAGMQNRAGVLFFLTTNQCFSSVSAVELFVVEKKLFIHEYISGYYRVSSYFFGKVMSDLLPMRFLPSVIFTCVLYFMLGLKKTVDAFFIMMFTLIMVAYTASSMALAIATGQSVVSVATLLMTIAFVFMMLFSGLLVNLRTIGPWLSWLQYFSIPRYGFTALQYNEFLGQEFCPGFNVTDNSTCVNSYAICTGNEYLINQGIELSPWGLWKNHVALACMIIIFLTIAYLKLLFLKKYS", "type": "in vivo", "outline": "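Peptides were Cy5.5-labeled via NHS ester kit. Adult KO/wt pairs were matched for age, sex and weight and shaved under isoflurane. Pairs received equal labeled peptide (65 or 200 μg) by tail vein. Heads were imaged live (1.5 mm resolution) at 15 min and 2, 4, 6, 8 and/or 24 h. Brains were saline-perfused and scanned ex vivo (1 mm). Excitation: 670 nm pulsed laser diode, 80 MHz, 12 ps.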"}, "Abcg2 [2]": {"biological_target": "T1, Abcg2", "type": "in vivo", "settings": "after intravenous injection; brain sections stained with 6E10", "outline": "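Mice received i.v. Cy5.5-labeled Aβ1–40 and underwent optical imaging, then saline perfusion. Brains were OCT-embedded and frozen-sectioned at 10 μm. Sections were immunostained with anti-Aβ 6E10 plus secondary antibody; control sections got secondary antibody only. Vessels were marked with fluorescein-labeled tomato lectin.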"}, "hABCG2": {"biological_target": "T2, hABCG2 (Homo sapiens, UniProt Q9UNQ0)", "T2 sequence (Q9UNQ0 1-655)": "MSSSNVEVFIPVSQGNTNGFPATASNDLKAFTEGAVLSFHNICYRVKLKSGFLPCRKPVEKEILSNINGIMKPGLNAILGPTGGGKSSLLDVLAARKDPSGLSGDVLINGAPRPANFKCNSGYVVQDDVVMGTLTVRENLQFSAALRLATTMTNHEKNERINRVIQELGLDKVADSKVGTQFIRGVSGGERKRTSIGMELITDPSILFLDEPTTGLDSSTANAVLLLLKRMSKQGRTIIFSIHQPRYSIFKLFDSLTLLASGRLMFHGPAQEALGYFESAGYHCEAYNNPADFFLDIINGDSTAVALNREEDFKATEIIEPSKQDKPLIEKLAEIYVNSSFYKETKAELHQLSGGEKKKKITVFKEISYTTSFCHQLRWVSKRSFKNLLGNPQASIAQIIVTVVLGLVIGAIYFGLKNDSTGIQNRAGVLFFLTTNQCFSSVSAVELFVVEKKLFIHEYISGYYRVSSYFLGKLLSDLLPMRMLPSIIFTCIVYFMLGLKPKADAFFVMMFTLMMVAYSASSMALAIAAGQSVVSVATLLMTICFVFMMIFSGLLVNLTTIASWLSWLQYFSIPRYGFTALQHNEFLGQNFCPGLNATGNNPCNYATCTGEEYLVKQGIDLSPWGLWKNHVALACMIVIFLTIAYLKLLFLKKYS", "type": "cell-based", "settings": "empty vector-transfected HEK293; 5 μM Aβ1-40; Hoechst 33342; data not shown"}}}
{"substance": "TNF-α", "values": [{"measurement": "ABCG2 expression in HBEC after cytokine", "setting": "ABCG2 expression in HBEC", "result": "no changes in ABCG2 expression"}]}
{"substance": "Cy5.5-labeled Aβ1-40: Synthetic Aβ1-40 labeled with fluorescent dye Cy5.5 using Cy5.5 Mono NHS ester kit", "values": [{"measurement": "brain fluorescence concentration, Abcg2 KO vs wt animals", "setting": "Abcg2 [1]; 65 μg/mouse i.v., two pairs of mice, data not shown", "result": "comparatively higher"}, {"measurement": "Aβ immunofluorescence in brains of Abcg2 KO mice compared to wt mice", "setting": "Abcg2 [2]", "result": "strongly enhanced"}]}
{"substance": "Aβ1-40: Synthetic Aβ1-40 peptide purchased from Biopeptides Co., Inc", "values": [{"measurement": "effect of Aβ1-40 peptides on drug uptake in empty vector-transfected cells", "setting": "hABCG2", "result": "did not significantly affect"}, {"measurement": "more peptide transported into the brain in the absence of Abcg2", "setting": "Abcg2 [1]; Abcg2 KO vs wt mice, i.v. injection of Cy5.5-labeled peptide", "result": "20~37%"}]}
{"substance": "IL-1β: pro-inflammatory cytokine", "values": [{"measurement": "ABCG2 expression in HBEC after cytokine", "setting": "ABCG2 expression in HBEC", "result": "no changes in ABCG2 expression"}]}
